Measurements published in the EternaBench riboswitch data.

Test system: MS2 coat protein
Experiment: apparent Kd, MS2 coat protein; higher = weaker binding; RNA-MaP array; FMN 200 µM where present
How it was run: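 On Illumina sequencing-chip clusters, designs were transcribed by stalled E. coli RNA polymerase and titrated with SNAP-549-labelled MS2 coat protein (0.7 or 1.5 nM, doubling to 3 µM), without and then with constant ligand, in 100 mM Tris-HCl pH 7.5, 80 mM KCl, 4 mM MgCl2, BSA, DTT, yeast tRNA and Tween-20. Apparent Kd is the median of filtered per-cluster curve fits to green signal normalised to red-channel RNA signal and control-cluster median Fmax.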

[1] = designed as: OFF switch for flavin mononucleotide, no ligand
[2] = ligand present: flavin mononucleotide, designed as: OFF switch for flavin mononucleotide
[3] = designed as: ON switch for flavin mononucleotide, no ligand
[4] = ligand present: flavin mononucleotide, designed as: ON switch for flavin mononucleotide

Row | Sequence | apparent Kd [1] | apparent Kd [2] | apparent Kd [3] | apparent Kd [4]
1 | UUUUUACGAGGAUAUCGUUUUUUUCACAUGAGGAUCACCCAUGUUGUUUAUGUUUCGUUGCGAGAAGGCGUUUGUU | 27.3 nM | 21.3 nM | – | –
2 | AAGAAGUGAGGAUAUCGUGCUCGUCACUUGCGUGAUGAGUACGAGAAGGCACAUGAGGAUCACCCAUGUAAAGA | 37.6 nM | 46.1 nM | – | –
3 | CCAUUUCAGUAAGGAUAUAUAAACAUGACGAUACAUGAGGAUCACCCAUGUGUAGAAGGUACUAAUACAUAUAAUACAAUGCUC | 19.2 nM | 15.7 nM | – | –
4 | UUAUGGUUCAAGAAGGAUGUAUUUGACUUAUACAUAGGAUAUUGUUAAAUUGAUAAUUAAUGUAACAUGAGGAUCACCCAUGUA | – | – | 8.1 nM | 7.39 nM
5 | GUGCGUGGCUAGGAUAUUGUGGAGUUUAGUCAGCGAGAAGGAGCCACAUGAGGAUCACCCAUGUGGUGAAGCUC | 19.9 nM | 75 nM | – | –
6 | CACGAAGGAGGAUAUAUUAAGGCAGAUCCUAUACAUCGGUUACAUGAGGAUCACCCAUGUAGAAGGCCUACAAA | 49 nM | 185 nM | – | –
7 | AACUCACAUGAGGAUCACCCAUGUGAGGAUAUGGUUUCGCUGGCCGUAGCCAGUGGAACCAGAAGGCGCAUGAU | 20.1 nM | 20 nM | – | –
8 | GGUUUGGGAGGAUAUGGUUUUAAUAACAUGAGGAUCACCCAUGUAAAUAGAUCUUCGAGGCCAGAAGGCUCGGGCC | 63.8 nM | 120 nM | – | –
9 | CCUCCACAUGAGGAUCACCCAUGUCAGGAUAUCGUGUGUUUUUUUUCGGUCUUGCGUGCGAGAAGGGACGUCUU | 35.6 nM | 39.4 nM | – | –
10 | UGAAAUCAUGUAGGAUAUGCAUGGCGCAGCUACGCAGAAGGACAUGAGGAUCACCCAUGUUAUAGCUACCCAGUUCGGUGGCAA | 30.6 nM | 173 nM | – | –
11 | UUGUUAGCAGGAUAUAUCCACGACCACAUGAGGAUCACCCAUGUGGCCGCUUGAGGUUGUAUAGAAGGGCUUUGUU | 13.8 nM | 14.3 nM | – | –
12 | AUCAUGUAAGGAUAUCUUACAUGUAUCGAAAGAUACAGUUAAGAGAAGGUACAUGAGGAUCACCCAUGUAUAAC | 29 nM | 45.5 nM | – | –
13 | GCGUAAUAGGUGUAGCUAGUCGUACAAGAAGGGUGGAGAACAUGAGGAUCACCCAUGUGGUCUAUACAGGAUAUUGUUAUACGC | – | – | 176 nM | 30.5 nM
14 | AGAUCACAAAUUUGGGAUAGUAGUACAGAAGGCACGGAAGUACAUGAGGAUCACCCAUGUGUGGGUGAGGAUAUGUACUCACUA | – | – | 217 nM | 14 nM
15 | AAUAGUGACCAGAAGGCGUCGCGUCGAUAGCGACGAGGAUAUGGUGAGUGAGGAGCAAACUCCACAUGAGGAUCACCCAUGUCC | – | – | 594 nM | 89.9 nM
16 | UGAAAUCAUGUAGGAUAUGCAUGGCGAAGCUACGCAGAAGGACAUGAGGAUCACCCAUGUUAUGGCUACCCAGUUCGGUGGCAA | 51.8 nM | 117 nM | – | –
17 | CACCGUUAGAGAGGAUAUCGUACAUGAGGAUCACCCAUGUAAUAAAUGAGAAUUUCGGAUGUCUGCGAGAAGGCUCGAAUCGGC | 34.6 nM | 27.9 nM | – | –
18 | GGAUCGAAUGUGAGGAUAUACCACUGGAUACAGUGGUAGAAGGCACAUGAGGAUCACCCAUGUCUCUACGAUCC | 19.6 nM | 111 nM | – | –
19 | GUCGGAAACGACAAAAGUACCCGAGCAGAAGGCAUGUCAUAAGACAUGAGGAUCACCCAUGUGCAUGAGGAUAUGCUCGGGUAC | – | – | 5.83 nM | 5.28 nM
20 | UGUAACUAGUAAGGAUAUACUAUUGAUUUAAUAGUAGAAGGUACAGUCUUUUGUAUAUCAUGUUUACAUGAGGAUCACCCAUGU | – | – | 10.4 nM | 7.77 nM
21 | AUAUUGUGAGGAUAUGAACUUAGAAUCGAAAGAUACUAAGUUCAGAAGGCACAUGAGGAUCACCCAUGUUUCUC | 86 nM | 875 nM | – | –
22 | ACAUUAAGUGCAGGAUAUGCCAACCUGGGUUCGGUAGAAGGGCACAUGAGGAUCACCCAUGUAGCGGUGGGUUGGGCCAAGGUU | 13.3 nM | 35.6 nM | – | –
23 | AGGGAGGAAGCUGAGGAUAUCGUAAGGAGGACAUGAGGAUCACCCAUGUGUGUGGAAUUGGAGGACGAGAAGGCAGAGGAGUGGG | – | – | 31.5 nM | 36 nM
24 | CCCAAACUUGGGUUUGGUGGUGCAUAGGAUAUGCUUGAACAUGAGGAUCACCCAUGUACUAUUGUGCAGAAGGGUGCAUGGCAA | – | – | 401 nM | 29.1 nM
25 | AAAACGUGAGGAUAUACAUGAGGAUCACCCAUGUGAAACAGGAAAAACUGAAAGAAAAGUAGAAGGCACGAAAA | 33.4 nM | 50.1 nM | – | –
26 | GAAUAAUUGAUCCAAUUUAACUACAUGAGGAUCACCCAUGUGCAGGAUAUCGUAAUAUUUAAUUACGAGAAGGGCAAGAACGGU | 366 nM | 516 nM | – | –
27 | CAGGGUAGAGGAUAUACGUAGGUACAGAUCUGUGUGUUCCUACAUGAGGAUCACCCAUGUAGAAGGCUAGCCUG | 89.7 nM | 324 nM | – | –
28 | AAUAAUGAUAAGGAUAUCACUAGCCUCGGCUAGUGAGAAGGUAUCACAUGAGGAUCACCCAUGUGUUCCAAUAA | 16.1 nM | 40.3 nM | – | –

Row | Sequence | apparent Kd [1] | apparent Kd [2] | apparent Kd [3] | apparent Kd [4]
29 | AUUUGAAUCGUAGGAUAUCGCUUAAAUUUACCACGAGAAGGACGAACAUGAGGAUCACCCAUGUAACAUGGUGAAGAUAAUUUG | 31.6 nM | 120 nM | – | –
30 | GUACUGUAGUGAGGAUAUACGAGCUCGAUAGAGCGGCGAUCCAUAUAUACAUGAGGAUCACCCAUGUAGAAGGCACUUCAGUAC | 7.07 nM | 96.5 nM | – | –
31 | UUUUUGUGAGGAUAUCAGUAGUAGAACAAUAGUACUACUACUGAGAAGGCACAUGAGGAUCACCCAUGUUCCUU | 16 nM | 34.6 nM | – | –
32 | GCCAUCACGUGAGGAUAUGCUCCCGUUUCGGGAGCAGAAGGCAUGUCAUCAGACAUGAGGAUCACCCAUGUAGUUAAGAUGGCA | – | – | 43.6 nM | 13.1 nM
33 | ACCAAUCACAUAGGAUAUAGAAUAUUAAAUUUUUACAUGAGGAUCACCCAUGUUUUAUUGGGAUACUAGAAGGAUGAGUAAUAA | – | – | 113 nM | 108 nM
34 | AUCAGCUCGUCAGGAUAUACGCCACUGCGUCAGCAGUGUGGUAAGAUCACAUGAGGAUCACCCAUGUAGAAGGGACGAGCUGAU | 10.9 nM | 147 nM | – | –
35 | GUCAGCUCGUCAGGAUAUACGUCACUGCUUCGGCAGUGUGGUAAGAUCACAUGAGGAUCACCCAUGUAGAAGGGACGAGCUGAG | 13.3 nM | 296 nM | – | –
36 | AGCUGUGGCCGAGGAUAUCUGACUUCAAUAACCGAAAUAUAAUCGGACAUGAGGAUCACCCAUGUAGAGAAGGCGGUCUCAGCA | 17.1 nM | 24.9 nM | – | –
37 | AGCUAGUCAGGAUAUACGAACAUGUCAAAAGACGUGAACCCACAUGAGGAUCACCCAUGUAGAAGGGACUAGCA | 26 nM | 65.7 nM | – | –
38 | UGGUACUAGGGAGGAUAUGGGAAGAUACAUGAGGAUCACCCAUGUUUAAGAAUUCCGAGAGGCAACUAGAAGGCCCUAGUACCU | – | – | 35.7 nM | 13 nM
39 | UCCGAACAUGAGGAUCACCCAUGUCUAAUACGUCAAGGAUAUGGGCGCGGAGAACCGCAACCAGAAGGUGAGAAAU | – | – | 507 nM | 89.4 nM
40 | UGUCUAUUUGAAGGAUAUCUAAGCAUAAACCGGAGAGAAGGUCAAUUAUACAUGAGGAUCACCCAUGUUGAGAUUGAUGGGUUU | 16.2 nM | 18.4 nM | – | –
41 | ACCGGAGCAGGAUAUACAUGAGGAUCACCCAUGUGAGCCACACAGCUACUAUAUGCAAGUAGAAGGGCUCGGGU | 74.2 nM | 120 nM | – | –
42 | ACCAUUUACUAAUUGUCUAUACAUGAGGAUCACCCAUGUUAUGAGGAUAUCGUCGUGAAACACGACGAGAAGGCAUAGCAUUCG | 67.2 nM | 229 nM | – | –
43 | ACCUUAAAAGUGAGGAUAUCUAGGGCCAAAUGGCCGGAGAAGGCACAUGAGGAUCACCCAUGUAACGCCAUGGA | 13.7 nM | 43.7 nM | – | –
44 | GUGGUCAGACAUGAGGAUCACCCAUGUGGAAUAAAUAACGUCAAGGAUAUUCAAUAUAGGAUAUAGAAGAAGGUGAGAUUGGUG | – | – | 153 nM | 177 nM
45 | AACCUGCGUGGAGGAUAUGAGUGGUUGGACGCAUCAGAAGGCCAGCAGCCACAUGAGGAUCACCCAUGUACAGACACAUGUUUC | – | – | 245 nM | 95.1 nM
46 | AAGUAGAUCCGAGGAUAUACAUAGCGGAAACGCAACAUGAGGAUCACCCAUGUAGAAGGCGGAUCUACAGGUACUAAAGUACCA | 7.77 nM | 13.5 nM | – | –
47 | UUAAAUCAUGUAGGAUAUGCAUGGCGAAGCUACGCAGAAGGACAUGAGGAUCACCCAUGUUAUAGCUACCCAGAUCGGUGGCAA | 90.2 nM | 237 nM | – | –
48 | GCGUCAGAAUUAAUUGUGACAUACAGAAGGCAAAAUUAAGGAUAAGACAUGAGGAUCACCCAUGUUGAGGAUAUGUAGUGACGC | 8.7 nM | 7.57 nM | – | –
49 | GGGCGACAUGAGGAUCACCCAUGUCAGGAUAUCGGGCCCGGGCCGAAAGGCCCGGGCCCGAGAAGGGACAGCCC | 18.8 nM | 16.6 nM | – | –
50 | UCGUAUACACAAGGAUAUCAAUGGUUUGUAGAUCCUACAUGAGGAUCACCCAUGUUUUUAUAUUGUGAGAAGGUGUAGUGUCUU | – | – | 620 nM | 564 nM
51 | AGGUAAGAGUUAAUUGUGACGGUGAGAAGGCAAUAGUUUGUGACCGACAUGAGGAUCACCCAUGUUGAGGAUAUCACCACCUAC | 9.59 nM | 40.1 nM | – | –
52 | UACGGACAUGAGGAUCACCCAUGUGAGGAUAUCGAUAACGAUAGCAUAAUAUAAACGGCGAGAAGGCACAGCGU | 32.6 nM | 45.8 nM | – | –
53 | CAGCGCUGUCGAGAGGAUAUGCGGUGAUGGACAUGAGGAUCACCCAUGUUAGCGAUAGCAUUACGGUAGAAGGCUCUGCAGCUGC | – | – | 128 nM | 21 nM
54 | AUCAGCUUGACAGGAUAUACAUCACUGCGAAAGCAGUGUAUCUUAAUAACAUGAGGAUCACCCAUGUAGAAGGGUCGAGCUGAU | 18.4 nM | 32.6 nM | – | –
55 | AGGAUAGGAAAAUUUGUCCAUUGUACAGAAGGCCAACAUGAGGAUCACCCAUGUAAGAAAAGGAUGGAGGAUAUGUAUAGGGCC | – | – | 37.6 nM | 10.6 nM
